Activity calls are given as the source filed them. No cut-off for these calls is given here.
What was measured:
[1] = Induction of GM-CSF secretion in human CD161+ CD3+ NKT cells at 10 ug/ml after 18 hrs relative to basal level; format: functional
In short: (§1)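 Human Vα24i NKT cell lines were expanded for 10 days on irradiated (3,000 rad) autologous immature DCs with 10 units/ml IL-2. The cells (1 × 10^5) were cocultured with 5 × 10^4 irradiated immature CD14+ DCs plus glycolipid at 10 μg/ml. Supernatants were collected at 18 h and read on a 22-plex Luminex bead panel. Triplicates, mean ± SD.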

Mus musculus [2] = assay: Induction of MIPbeta secretion in BALB/c mouse serum at 2 ug, iv after 2 hrs relative to control; format: functional
In short: (§2)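 BALB/c mice received an i.v. injection of 100 μl of glycolipid diluted to 20 μg/ml in saline from DMSO stock, with 1% DMSO as vehicle. Serum cytokines/chemokines were measured at 2 and 18 h after injection.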

Mus musculus [3] = assay: Induction of IL13 secretion in BALB/c mouse serum at 2 ug, iv after 2 hrs relative to control; format: functional; in short: as §2
[4] = Induction of TNFalpha secretion in human CD161+ CD3+ NKT cells at 10 ug/ml after 18 hrs relative to basal level; format: functional; in short: as §1
[5] = Induction of IL2 secretion in human CD161+ CD3+ NKT cells at 10 ug/ml after 18 hrs relative to basal level; format: functional; in short: as §1
Mus musculus [6] = assay: Induction of TNFalpha secretion in BALB/c mouse serum at 2 ug, iv after 18 hrs relative to control; format: functional; in short: as §2
[7] = Induction of IL3 secretion in human CD161+ CD3+ NKT cells at 10 ug/ml after 18 hrs relative to basal level; format: functional; in short: as §1
[8] = Induction of RANTES secretion in human CD161+ CD3+ NKT cells at 10 ug/ml after 18 hrs relative to basal level; format: functional; in short: as §1
NKT = assay: Stimulation of cell expansion of human invariant CD161+/ Valpha24+/ CD56+/ CD3+ NKT cells by flow cytometry method; format: functional, cell-based
In short: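 CD56+ NK/NKT mixtures (2 × 10^6) were isolated from human leukopaks with anti-CD56 microbeads. They were cocultured with 4 × 10^5 autologous immature CD14+ DCs pulsed with glycolipid at 3 μg/ml, or with 0.3% DMSO, on day 2 for 18 h. Suspension cells were then transferred and kept in 100 units/ml IL-2 with fresh medium every 3 days. On day 9, CD161+/Vα24TCR+ cells were gated by flow cytometry and total Vα24i NKT cells counted. Triplicates, mean ± SD.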

Mus musculus [9] = assay: Activation of B cells in BALB/c mouse at 2 ug, iv after 72 hrs by flow cytometry; format: functional, organism-based
Mus musculus [10] = assay: Induction of GM-CSF secretion in BALB/c mouse serum at 2 ug, iv after 2 hrs relative to control; format: functional; in short: as §2
[11] = Induction of IL10 secretion in human CD161+ CD3+ NKT cells at 10 ug/ml after 18 hrs relative to basal level; format: functional; in short: as §1
[12] = Induction of IL12p40 secretion in human CD161+ CD3+ NKT cells at 10 ug/ml after 18 hrs relative to basal level; format: functional; in short: as §1
[13] = Induction of IL13 secretion in human CD161+ CD3+ NKT cells at 10 ug/ml after 18 hrs relative to basal level; format: functional; in short: as §1
[14] = Induction of IFN-gamma secretion in human CD161+ CD3+ NKT cells at 10 ug/ml after 18 hrs relative to basal level; format: functional; in short: as §1
[15] = Induction of IL4 secretion in human CD161+ CD3+ NKT cells at 10 ug/ml after 18 hrs relative to basal level; format: functional; in short: as §1
Mus musculus [16] = assay: Induction of IL10 secretion in BALB/c mouse serum at 2 ug, iv after 18 hrs relative to control; format: functional; in short: as §2
[17] = Induction of IL12p70 secretion in human CD161+ CD3+ NKT cells at 10 ug/ml after 18 hrs relative to basal level; format: functional; in short: as §1
Mus musculus [18] = assay: Induction of IL4 secretion in BALB/c mouse serum at 2 ug, iv after 2 hrs relative to control; format: functional; in short: as §2
Mus musculus [19] = assay: Induction of MCP1 secretion in BALB/c mouse serum at 2 ug, iv after 2 hrs relative to control; format: functional; in short: as §2
[20] = Induction of MIPalpha secretion in human CD161+ CD3+ NKT cells at 10 ug/ml after 18 hrs relative to basal level; format: functional; in short: as §1
Mus musculus [21] = assay: Induction of IL2 secretion in BALB/c mouse serum at 2 ug, iv after 2 hrs relative to control; format: functional; in short: as §2
[22] = Induction of MCP1 secretion in human CD161+ CD3+ NKT cells at 10 ug/ml after 18 hrs relative to basal level; format: functional; in short: as §1
Mus musculus [23] = assay: Induction of RANTES secretion in BALB/c mouse serum at 2 ug, iv after 2 hrs relative to control; format: functional; in short: as §2
Mus musculus [24] = assay: Induction of IL12p70 secretion in BALB/c mouse serum at 2 ug, iv after 18 hrs relative to control; format: functional; in short: as §2
Mus musculus [25] = assay: Induction of IL12p40 secretion in BALB/c mouse serum at 2 ug, iv after 18 hrs relative to control; format: functional; in short: as §2
[26] = Induction of IL15 secretion in human CD161+ CD3+ NKT cells at 10 ug/ml after 18 hrs relative to basal level; format: functional; in short: as §1
[27] = Induction of IL6 secretion in human CD161+ CD3+ NKT cells at 10 ug/ml after 18 hrs relative to basal level; format: functional; in short: as §1
Mus musculus [28] = assay: Increase in CD8/CD4 T cell ratio in BALB/c mouse at 2 ug, iv after 72 hrs by flow cytometry; format: functional, organism-based
Mus musculus [29] = assay: Induction of IL1-beta secretion in BALB/c mouse serum at 2 ug, iv after 18 hrs relative to control; format: functional; in short: as §2
Mus musculus [30] = assay: Induction of IFN-gamma secretion in BALB/c mouse serum at 2 ug, iv after 18 hrs relative to control; format: functional; in short: as §2
Mus musculus [31] = assay: Induction of KC secretion in BALB/c mouse serum at 2 ug, iv after 2 hrs relative to control; format: functional; in short: as §2
Mus musculus [32] = assay: Induction of IL6 secretion in BALB/c mouse serum at 2 ug, iv after 2 hrs relative to control; format: functional; in short: as §2
Mus musculus [33] = assay: Induction of IL3 secretion in BALB/c mouse serum at 2 ug, iv after 2 hrs relative to control; format: functional; in short: as §2
[34] = Induction of IL8 secretion in human CD161+ CD3+ NKT cells at 10 ug/ml after 18 hrs relative to basal level; format: functional; in short: as §1
HeLa [35] = assay: Activation of TCR in human HeLa cells overexpressing CD1d assessed as increase in CREB phosphorylation; format: cell-based
In short: (§3)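 Human HeLa, HeLa-CD1d or autologous immature DCs were loaded with glycolipid at 10 μg/ml, or DMSO, for 2 h. Then 3 × 10^5 naïve CD161+/CD3+ NKT cells were added; these were bead-isolated and kept in 100 units/ml IL-2. After 5–10 min the cells were washed and lysed at 4°C. Phospho-CD3ε, ERK1/2 (Thr-185/Tyr-187) and CREB (Ser-133) were read by Luminex bead assay as median fluorescence normalized to total protein, expressed as fold over 1% DMSO.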

dendritic [36] = assay: Activation of TCR in human immature dendritic cells assessed as increase in CREB phosphorylation; format: cell-based; in short: as §3
dendritic [37] = assay: Activation of TCR in human immature dendritic cells assessed as increase in CD3epsilon phosphorylation; format: cell-based; in short: as §3
4T1 = assay: Antitumor activity in mouse 4T1 cells xenografted BALB/c mouse assessed as suppression of tumor growth at 2 ug, iv; format: functional, cell-based
In short: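 BALB/c mice (n = 6) were inoculated s.c. with 4T1 breast cancer cells. From day 3 they were treated i.v. with glycolipid or vehicle twice weekly for 4 weeks. Tumor volume was recorded every 3 days for 1 month, and survival was monitored up to 54 days.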

TC1 = assay: Antitumor activity in TC1 cells xenografted C57BL/6 mouse assessed as suppression of tumor growth at 2 ug, iv; format: functional, cell-based
In short: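 C57BL/6 mice (n = 5/group) were inoculated i.v. with TC-1 lung cancer cells. They were then treated i.v. with 2 μg glycolipid per mouse, or 100 μl of 1% DMSO, twice weekly for 4 weeks. Kaplan–Meier survival and body weight were followed, with tumor-free mice as an additional control.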

dendritic [38] = assay: Activation of TCR in human immature dendritic cells assessed as increase in ERK1/2 phosphorylation; format: cell-based; in short: as §3
HeLa [39] = assay: Activation of TCR in human HeLa cells overexpressing CD1d assessed as increase in ERK1/2 phosphorylation; format: cell-based; in short: as §3
HeLa [40] = assay: Activation of TCR in human HeLa cells overexpressing CD1d assessed as increase in CD3epsilon phosphorylation; format: cell-based; in short: as §3

For `CCCCCCCCCCCCCC[C@@H](O)[C@@H](O)[C@H](CO[C@H]1O[C@H](CO)[C@H](O)[C@H](O)[C@H]1O)NC(=O)CCCCCCCCCCCCC`, the Activity [1] was 3, the Activity (Mus musculus [2]) was 1.5 and the Activity (Mus musculus [3]) was 0.9. The Activity [4] was 3, the Activity [5] was 1.8 and the Activity (Mus musculus [6]) was 2. The Activity [7] was 1.7, the Activity [8] was 2 and the Activity (NKT) was “Active”. The Activity (Mus musculus [9]) was “Active”, the Activity (Mus musculus [10]) was 1.6 and the Activity [11] was 1.9. It also gave an Activity [12] of 1.7, an Activity [13] of 1.9 and an Activity [14] of 2.7. For the same compound, the Activity [15] was 2.8, the Activity (Mus musculus [16]) was 5.4 and the Activity [17] was 1.6. It also gave an Activity (Mus musculus [18]) of 26.2, an Activity (Mus musculus [19]) of 2.6 and an Activity [20] of 3.5. The Activity (Mus musculus [21]) was 14, the Activity [22] was 1.4 and the Activity (Mus musculus [23]) was 0.9. For the same compound, the Activity (Mus musculus [24]) was 3.5, the Activity (Mus musculus [25]) was 0.9 and the Activity [26] was 2.4. For the same compound, the Activity [27] was 1.9, the Activity (Mus musculus [28]) was “Active” and the Activity (Mus musculus [29]) was 2.4. The Activity (Mus musculus [30]) was 43.8, the Activity (Mus musculus [31]) was 3.9 and the Activity (Mus musculus [32]) was 1.5. For the same compound, the Activity (Mus musculus [33]) was 1.5 and the Activity [34] was 2.2.
Work on `CCCCCCCCCCCCCC[C@@H](O)[C@@H](O)[C@H](CO[C@H]1O[C@H](CO)[C@H](O)[C@H](O)[C@H]1O)NC(=O)CCCCCCCc1ccccc1` yielded an Activity [1] of 6.7, an Activity (Mus musculus [2]) of 3.8 and an Activity (Mus musculus [3]) of 10.9. For the same compound, the Activity (HeLa [35]) was 117, the Activity (dendritic [36]) was 204 and the Activity [4] was 8.1. For the same compound, the Activity [5] was 6.1, the Activity (dendritic [37]) was 21.3 and the Activity (Mus musculus [6]) was 22.4. The Activity [7] was 4.2, the Activity [8] was 1.7 and the Activity (NKT) was “Active”. The Activity (Mus musculus [9]) was “Active”, the Activity (Mus musculus [10]) was 2.9 and the Activity [11] was 2.3. For the same compound, the Activity [12] was 2.3, the Activity [13] was 1.7 and the Activity (4T1) was “Active”. The Activity [14] was 6.4, the Activity [15] was 2.6 and the Activity (Mus musculus [16]) was 1.3. For the same compound, the Activity [17] was 4.7, the Activity (Mus musculus [18]) was 53.1 and the Activity (Mus musculus [19]) was 19.4. For the same compound, the Activity [20] was 3.3, the Activity (Mus musculus [21]) was 70.3 and the Activity [22] was 1. For the same compound, the Activity (Mus musculus [23]) was 2.3, the Activity (Mus musculus [24]) was 2.6 and the Activity (TC1) was “Active”. For the same compound, the Activity (Mus musculus [25]) was 3.8, the Activity [26] was 2.8 and the Activity [27] was 2.2. For the same compound, the Activity (Mus musculus [28]) was “Active”, the Activity (Mus musculus [29]) was 4.7 and the Activity (dendritic [38]) was 48.3. For the same compound, the Activity (Mus musculus [30]) was 48.3, the Activity (Mus musculus [31]) was 11 and the Activity (Mus musculus [32]) was 2.8. The Activity (HeLa [39]) was 14.6, the Activity (Mus musculus [33]) was 2.4 and the Activity (HeLa [40]) was 10. The Activity [34] was 1.8.
